T cell modulator = T cell immune modulation candidate; response (vesicle binding), % at 7 µM; 2C CD8+ T cell-vesicle binding, flow cytometry; active compounds read low; 0.068% of 330,000 active;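 active means response, share of CD8 T cells binding vesicles, and their 90th percentile fluorescence all below set limits, cut at about 80% in these data, passing the limit was not always enough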;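 further: values below 100% mean blocked vesicle binding to the CD8+ T cells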
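Assay system – 2C mouse CD8+ T cells · Also added – QL9-loaded Drosophila micro-vesicles · Timing – Cell–vesicle co-incubation 1.5 h at 37 °C, staining 20 min on ice · Signal – flow cytometry of vesicle-bound cells · Measure – percent CD8+ FL2 mean versus row control · Controls – Peptide-free naked vesicles (low) and QL9 vesicles with 0.7% DMSO vehicle (high)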
NALP1 inh = NALP1 inhibition; S. cerevisiae NALP1/ASC/caspase-1 growth, X-gal OD620, 72 h; inhibition, % at 10 µM; 0.61% of 280,000 active; in the data active means inhibition mostly above about 24%, no sharp cut-off; inactive means mostly below about 32%
A1 inh = inhibitors of the anti-apoptotic protein A1, read as caspase activation; MEF A1-2A-BIM cells, Caspase-Glo 3/7 luminescence, 3 h; percent of clofoctol response, vehicle zero; caspase activation, % (concentration not given with the values); 0.066% of 330,000 active;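 active means over half of replicate activation scores above 10%, or exactly half above 10 with the replicate mean above 10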
NLRP3 yeast inh = NALP3 inhibition in yeast. 0.39% of 330,000 active. Yeast reconstituted NLRP3/ASC/caspase-1, beta-gal luminescence, 24 h. inhibition, % at 10 µM. AID 2825;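 active means inhibition of 50% or more; inactive means inhibition below 50%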
NALP3 yeast conf = confirmation of NALP3 inhibitors in yeast; 81% of 1,300 active; inhibition, % at 10 µM; AID 435006; yeast expressing human NALP3, luminescence; shares compounds with NLRP3 yeast inh; in the data active means inhibition above about 48%
Casp1-ASC yeast = active in yeast caspase-1-ASC counter-screen for NALP3 inhibitors; shares compounds with NLRP3 yeast inh; yeast expressing Caspase-1-ASC, luminescence counter screen; inhibition, % at 10 µM; 66% of 1,000 active; AID 488784
NALP3 retest = retest-confirmed inhibitor of NALP3 in yeast; shares compounds with NLRP3 yeast inh; yeast expressing human NALP3, luminescence read-out; inhibition, % at 10 µM; 53% of 1,000 active
Each line names hits and unclear results; the compound was inactive in the other large screens (follow-up assays come after a bar, where shown). Sampled rows, rich in hits. Any-hit rate of the full collection: about 1%. Unless noted, no stated cut-off is given here; in the data, active means inhibition above about 50%; inactive means the rest.

O=C(NC1CC1)c1cc2c(s1)-c1ccccc1OC2	NALP1 inh 34.0, NLRP3 yeast inh 60.1 | NALP3 yeast conf 74.0 | Casp1-ASC yeast 57.1 | NALP3 retest inactive
Cc1cc(Nc2ccc3c(c2)OCCO3)c2ccccc2n1	none
O=C(NC(Nc1nc2ccc([N+](=O)[O-])cc2s1)(C(F)(F)F)C(F)(F)F)c1cccnc1	none
COc1ccc(S(=O)(=O)N2CCN(CCCOc3ccc(F)cc3)CC2)cc1OC	none
C/C(=N\NC(=O)c1cccc(Br)c1)c1ccccn1	NLRP3 yeast inh 61.4 | NALP3 yeast conf 83.9 | Casp1-ASC yeast 84.7 | NALP3 retest 69.0
COc1ccc(/C=C/C(=O)OCC(=O)NC2CCCC2)c(OC)c1	none (no result: NALP1 inh)
CCOc1ccccc1C(=O)Nc1cccc2ccccc12	none
Cc1ccc(/C=N/N(C)S(=O)(=O)c2ccc(C)cc2)cc1	NLRP3 yeast inh 51.1 | NALP3 yeast conf 58.1 | Casp1-ASC yeast 58.0 | NALP3 retest inactive
Cc1ccc2nc(-c3ccc(NS(C)(=O)=O)cc3)cc(-c3ccccc3)c2c1	none
Cc1ccccc1CS(=O)(=O)Cc1ccc(C(=O)NCCc2ccccc2)o1	none
O=C(O)c1ccc(S(=O)(=O)/N=C2\C=C(Nc3ccccc3F)C(=O)c3ccccc32)cc1	NALP1 inh 79.9, NLRP3 yeast inh 93.9 | NALP3 yeast conf 82.7 | Casp1-ASC yeast 99.3 | NALP3 retest 97.4
CCC(C(=O)NC(C)(C)C)N(Cc1ccc(F)cc1)C(=O)c1snc(C(N)=O)c1N (stereo not given)	none
C/C=C/c1ccc(OCC(=O)NCc2ccccc2OC)c(OC)c1	NLRP3 yeast inh 50 | NALP3 yeast conf inactive
Cc1cc2ccccn2c1C(=O)c1ccccc1Br	NLRP3 yeast inh 57.4 | NALP3 yeast conf 54.6 | Casp1-ASC yeast 50.5 | NALP3 retest inactive
CCOc1cc(/C=N/Nc2cc(C)nc(-n3nc(C)cc3C)n2)ccc1O	A1 inh 8.6, NLRP3 yeast inh 76.7 | NALP3 yeast conf 54.0 | Casp1-ASC yeast inactive | NALP3 retest inactive
CC1CCc2c(C(=O)Nc3nccs3)csc2C1 (stereo not given)	NLRP3 yeast inh 58.1 | NALP3 yeast conf 69.2 | Casp1-ASC yeast 76.8 | NALP3 retest inactive
C/C(=N\NC(=O)COc1cccc(Br)c1)c1ccc2c(c1)OCCO2	none (no result: NALP1 inh)
CCOc1ccc(S(=O)(=O)Nc2ccc(Cl)cn2)c(C)c1C	NLRP3 yeast inh 59.5 | NALP3 yeast conf 76.9 | Casp1-ASC yeast 63.6 | NALP3 retest inactive
C[C@]12CC[C@H](O)CC1=CCC1C2CC[C@@]2(C)C1CCC21OCCO1 (stereo not given in full)	NLRP3 yeast inh 57 (no result: NALP1 inh) | NALP3 yeast conf 63
CCCN(CC(=O)Nc1ccc(F)c(F)c1F)C(=O)CCc1nc2ccccc2c(=O)[nH]1	none (no result: NALP1 inh)
O=C(Nc1ccc2c(c1)Cc1ccccc1-2)c1cc2ccccc2o1	none (no result: NALP1 inh)
Oc1ccc(Br)cc1CNc1ccccn1	none
COc1ccc(CC(=O)Nc2ccc(-c3noc(-c4cc(OC)c(OC)c(OC)c4)n3)cc2)cc1	NLRP3 yeast inh 58 | NALP3 yeast conf inactive
CC(CCN1CCN(c2ccccc2)CC1)c1ccccc1 (stereo not given)	none
O=C(COC(=O)c1ccc([N+](=O)[O-])o1)NCc1ccccc1	none (no result: NALP1 inh)
COc1ccc(C(=O)O)cc1S(=O)(=O)Nc1ccccc1-c1ccccc1	none
O=c1[nH]c(C(F)(F)F)nc2ccc3ccccc3c12	none
CN1CCN(C(=O)c2cc(COc3c(F)cccc3F)on2)CC1c1ccccc1 (stereo not given)	NLRP3 yeast inh 84.1 | NALP3 yeast conf 87.6 | Casp1-ASC yeast 85.0 | NALP3 retest 84.3
O=C(Oc1c(Cl)cc(Cl)c2cccnc12)c1ccco1	NLRP3 yeast inh 71 | NALP3 yeast conf 84
Cc1oc(=O)c(NC(=O)c2ccccc2)cc1C(N)=O	none
C/C(=N\NC(=S)NCc1ccccc1)c1ccc2ccccc2c1OC(F)F	NLRP3 yeast inh 56 | NALP3 yeast conf inactive
O=C(NC1CCCCCC1)C1CCN(C(=O)c2cccc(Cl)c2)CC1	none
O=C(CN1CCN(c2ccccn2)CC1)Nc1ccc([N+](=O)[O-])cc1C(=O)Nc1ccccc1F	none
CS(=O)(=O)c1ccccc1-c1nnc(NC(=O)Cc2ccccc2)o1	none
CCn1cnc2sc(-c3ccccc3)cc2c1=O	NLRP3 yeast inh 63 | NALP3 yeast conf 56 | Casp1-ASC yeast 66 | NALP3 retest 56
C[C@@H]1O[C@@H](O[C@@H]2[C@@H](O)[C@H](OCCc3ccc(O)c(O)c3)O[C@H](CO)[C@H]2OC(=O)/C=C/c2ccc(O)c(O)c2)[C@H](O)[C@H](O)[C@H]1O	none (no result: NALP1 inh)
CC1CCC2(CC1)SCC(=O)N2c1ccccc1 (stereo not given)	none
CN1CCc2nc3ccc(Cl)cc3c(-c3ccccc3Cl)c2C1	NLRP3 yeast inh 57 | NALP3 yeast conf 57 | Casp1-ASC yeast inactive | NALP3 retest inactive
Cc1cccn2c(=O)nc(SCC(=O)NCc3ccc4c(c3)OCO4)nc12	none (no result: NALP1 inh)
CCc1ccc2[nH]c(=O)c(-c3ccccc3)c(O)c2c1	none
C/C(=N\NC(=S)Nc1cccc(C)c1)c1ccco1	NLRP3 yeast inh 53 | NALP3 yeast conf inactive
O=c1c(O)c(-c2cccs2)oc2ccccc12	NLRP3 yeast inh 67.4 | NALP3 yeast conf 86.5 | Casp1-ASC yeast 78.5 | NALP3 retest 73.3
O=C(Nc1ccc(Nc2ccccc2)cc1)c1ccc(F)cc1	NLRP3 yeast inh 62 | NALP3 yeast conf 78 | Casp1-ASC yeast 59 | NALP3 retest 53
O=C(Nc1ccc2c(c1)Cc1ccccc1-2)c1ccncc1	NLRP3 yeast inh 53.2 | NALP3 yeast conf inactive
Oc1ccc(CN2CCN(c3ccccc3)CC2)c2cccnc12	none
NCCc1nnc(SCc2ccccc2Cl)o1	NLRP3 yeast inh 72.8 | NALP3 yeast conf 73.4 | Casp1-ASC yeast 70.4 | NALP3 retest 71.5
COC(=O)CSc1nc2cc3c(cc2cc1C)OCCO3	NLRP3 yeast inh 69 | NALP3 yeast conf 73 | Casp1-ASC yeast 80 | NALP3 retest 71
Cc1csc2nc(O)c(C(=O)NCCC3=CCCCC3)c(=O)n12	NLRP3 yeast inh 56 (no result: NALP1 inh) | NALP3 yeast conf 75 | Casp1-ASC yeast inactive | NALP3 retest 55
CCOC(=O)c1cnn(-c2cc(C)cc(C)c2)c1N	none | NALP3 yeast conf 70 | Casp1-ASC yeast 57 | NALP3 retest 58
Cn1nnc(NC(=S)NC(=O)c2cccc3c(Cl)cccc23)n1	NLRP3 yeast inh 54.1 | NALP3 yeast conf 64.4 | Casp1-ASC yeast 74.2 | NALP3 retest inactive
CC(NC(=O)c1ccc2c(c1)C(=O)N(Cc1cccnc1)C2=O)c1ccccc1 (stereo not given)	none
O=C(OCCCc1cc2ccccc2c(=O)o1)c1ccc2c(c1)OCO2	NLRP3 yeast inh 53 (no result: NALP1 inh) | NALP3 yeast conf inactive | Casp1-ASC yeast inactive | NALP3 retest inactive

Screens (PubChem)
